Measurements as given in ChEMBL document CHEMBL4382219, “Synthesis and Biological Evaluation of Cajaninstilbene Acid and Amorfrutins A and B as Inhibitors of the Pseudomonas aeruginosa Quorum Sensing System” (J Nat Prod, 2018).
Active and inactive are the calls of the source. The calls are words filed in the database; no cut-off is given here.

Tests used:
Pseudomonas aeruginosa [1] = assay: Anti-biofilm activity against Pseudomonas aeruginosa PAO1 at 50 uM after 24 hrs by crystal violet staining based assay relative to control; format: functional
Method in brief: (§1)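 PAO1 grown overnight in LB, then diluted in ABTGC medium (B-medium with 0.1% MgCl₂, 0.1% CaCl₂, 0.1% FeCl₃, plus 10% A10, 0.2% glucose, 0.2% casamino acids) and mixed with compound. Static 24 h at 37 °C. Wells PBS-washed, MeOH-fixed 20 min, stained 20 min with 0.1% w/v crystal violet, then dissolved in 33% AcOH.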

[2] = target: Elastase (Pseudomonas aeruginosa (strain ATCC 15692 / PAO1 / 1C / PRS 101 / LMG12228)) (UniProt P14756); assay: Inhibition of lasB quorum sensing system in Pseudomonas aeruginosa PAO1 assessed as reduction in elastase release at 10 uM after 24 hrs relative to control
Chain of Elastase (Pseudomonas aeruginosa (strain ATCC 15692 / PAO1 / 1C / PRS 101 / LMG12228)) (P14756 198-498 limits assumed): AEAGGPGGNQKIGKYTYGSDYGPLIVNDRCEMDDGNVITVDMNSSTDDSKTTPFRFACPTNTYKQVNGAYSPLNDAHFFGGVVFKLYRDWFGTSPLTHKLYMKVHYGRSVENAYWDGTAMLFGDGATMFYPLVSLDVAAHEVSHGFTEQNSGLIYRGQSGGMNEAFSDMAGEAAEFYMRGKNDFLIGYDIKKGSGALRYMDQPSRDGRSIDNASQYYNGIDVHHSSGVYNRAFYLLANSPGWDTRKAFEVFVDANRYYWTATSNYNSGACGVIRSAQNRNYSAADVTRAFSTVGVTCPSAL
Method in brief: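 Elastase: overnight wild-type PAO1 diluted in ABTGC medium to OD600 0.01 and grown 24 h at 37 °C with shaking at 200 rpm. Supernatant elastase measured by a fluorogenic elastase kit. PAO1ΔlasIΔrhlI served as blank; DMSO as control.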

[3] = target: T1, Anthranilate--CoA ligase (Pseudomonas aeruginosa (strain ATCC 15692 / DSM 22644 / CIP 104116 /JCM 14847 / LMG 12228 / 1C / PRS 101 / PAO1)) (UniProt Q9I4X3); assay: Inhibition of pqsA quorum sensing system in Pseudomonas aeruginosa PAO1 harboring mini-ctx-pqsA-lacZ after 24 hrs by beta-galactosidase reporter gene assay
T1 sequence (whole entry): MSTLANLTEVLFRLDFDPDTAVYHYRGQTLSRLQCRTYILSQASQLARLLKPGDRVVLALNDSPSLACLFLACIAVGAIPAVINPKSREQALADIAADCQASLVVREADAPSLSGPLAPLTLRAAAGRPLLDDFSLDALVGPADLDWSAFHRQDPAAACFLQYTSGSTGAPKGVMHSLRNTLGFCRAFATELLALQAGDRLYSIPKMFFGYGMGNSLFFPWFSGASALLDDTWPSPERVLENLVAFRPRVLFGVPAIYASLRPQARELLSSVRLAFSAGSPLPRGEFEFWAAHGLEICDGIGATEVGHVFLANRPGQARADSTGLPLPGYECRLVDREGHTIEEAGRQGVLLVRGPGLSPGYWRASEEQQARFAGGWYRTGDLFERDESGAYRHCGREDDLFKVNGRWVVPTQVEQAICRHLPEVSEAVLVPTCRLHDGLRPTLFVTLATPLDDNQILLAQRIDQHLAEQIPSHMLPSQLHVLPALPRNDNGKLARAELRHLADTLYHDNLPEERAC

[4] = target: T1, Anthranilate--CoA ligase (Pseudomonas aeruginosa (strain ATCC 15692 / DSM 22644 / CIP 104116 /JCM 14847 / LMG 12228 / 1C / PRS 101 / PAO1)); assay: Inhibition of pqsA quorum sensing system in Pseudomonas aeruginosa PAO1 harboring mini-ctx-pqsA-lacZ at 50 uM in presence of PQS by beta-galactosidase reporter gene assay
Method in brief: (§2)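 Competition: overnight lasB-lacZ or pqsA-lacZ reporter cultures diluted in ABTGC medium to OD600 0.01. Compound at 50 μM added with ODdHL (lasB) or PQS (pqsA) at final 50, 20, 10 or 0 μM. β-galactosidase measured when OD600 reached 1.0. DMSO control; triplicate.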

Pseudomonas aeruginosa [5] = assay: Anti-biofilm activity against Pseudomonas aeruginosa PAO1 after 24 hrs by crystal violet staining based assay; format: functional, organism-based; method in brief: as §1
[6] = target: 3-(3-hydroxydecanoyloxy)decanoate synthase (Pseudomonas aeruginosa (strain ATCC 15692 / PAO1 / 1C / PRS 101 / LMG12228)) (UniProt Q51559); assay: Inhibition of RhlA quorum sensing system in Pseudomonas aeruginosa PAO1 harboring mini-ctx-RhlA-lacZ at 2.5 to 20 uM after 6 hrs by beta-galactosidase reporter gene assay
[7] = target: T1, Anthranilate--CoA ligase (Pseudomonas aeruginosa (strain ATCC 15692 / DSM 22644 / CIP 104116 /JCM 14847 / LMG 12228 / 1C / PRS 101 / PAO1)); assay: Inhibition of pqsA quorum sensing system in Pseudomonas aeruginosa PAO1 assessed as reduction in pyocyanin release at 10 uM after 20 hrs relative to control
Method in brief: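 Pyocyanin: overnight PAO1 diluted in LB to OD600 0.01; 20 mL cultures shaken at 37 °C for 20 h. Centrifuged at 1500g for 10 min; supernatant absorbance read at 695 nm. PAO1ΔlasIΔrhlI served as blank; DMSO as control.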

[8] = target: Elastase (Pseudomonas aeruginosa (strain ATCC 15692 / PAO1 / 1C / PRS 101 / LMG12228)) (UniProt P14756); assay: Inhibition of lasB quorum sensing system in Pseudomonas aeruginosa PAO1 harboring mini-ctx-lasB-lacZ after 6 hrs by beta-galactosidase reporter gene assay
Pseudomonas aeruginosa [9] = assay: Anti-biofilm activity against Pseudomonas aeruginosa PAO1 at 1 to 50 uM after 24 hrs by crystal violet staining based assay relative to control; format: functional; method in brief: as §1
Pseudomonas aeruginosa [10] = assay: Toxicity in Pseudomonas aeruginosa PAO1 harboring mini-ctx-lacZ assessed as effect on beta-galactosidase activity at 2.5 to 50 uM beta-galactosidase reporter gene assay; format: organism-based; details: in vivo
[11] = target: 3-(3-hydroxydecanoyloxy)decanoate synthase (Pseudomonas aeruginosa (strain ATCC 15692 / PAO1 / 1C / PRS 101 / LMG12228)) (UniProt Q51559); assay: Inhibition of RhlA quorum sensing system in Pseudomonas aeruginosa PAO1 harboring mini-ctx-RhlA-lacZ at 50 uM after 6 hrs by beta-galactosidase reporter gene assay
[12] = target: Elastase (Pseudomonas aeruginosa (strain ATCC 15692 / PAO1 / 1C / PRS 101 / LMG12228)) (UniProt P14756); assay: Inhibition of lasB quorum sensing system in Pseudomonas aeruginosa PAO1 harboring mini-ctx-lasB-lacZ at 50 uM in presence of ODdHL by beta-galactosidase reporter gene assay; method in brief: as §2
Pseudomonas aeruginosa [13] = assay: Toxicity in Pseudomonas aeruginosa PAO1 assessed as growth inhibition at 1 to 50 uM after 2 to 16 hrs; format: organism-based; details: in vivo
[14] = target: 3-(3-hydroxydecanoyloxy)decanoate synthase (Pseudomonas aeruginosa (strain ATCC 15692 / PAO1 / 1C / PRS 101 / LMG12228)) (UniProt Q51559); assay: Inhibition of RhlA quorum sensing system in Pseudomonas aeruginosa PAO1 assessed as reduction in rhamnolipid production at 10 to 50 uM after 20 hrs
Method in brief: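 Rhamnolipid by orcinol method: overnight PAO1 diluted in phosphate minimal medium with 0.6% glycerol, 5 mL cultures shaken at 37 °C for 20 h with compound at various concentrations; DMSO control. Cultures centrifuged 12000g, 4 °C, 5 min; orcinol reaction at 80 °C for 30 min. A421 divided by final OD600.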

COc1cc(CCc2ccccc2)c(C(=O)O)c(OC(C)=O)c1CC=C(C)C
Activity (Pseudomonas aeruginosa [1]): 36.9%

COc1cc(CCc2ccccc2)c(C=O)c(OC(C)=O)c1C/C=C(\C)CCC=C(C)C
Activity (Pseudomonas aeruginosa [1]): 24.7%

COc1cc(CCc2ccccc2)c(C=O)c(O)c1CC=C(C)C
Activity (Pseudomonas aeruginosa [1]): 26.9%

COc1cc(CCc2ccccc2)c(C=O)c(OC(C)=O)c1CC=C(C)C
Activity (Pseudomonas aeruginosa [1]): -32.1%

COc1cc(/C=C/c2ccccc2)c(C=O)c(OCC=C(C)C)c1
Activity (Pseudomonas aeruginosa [1]): -14.3%

COc1cc(CCc2ccccc2)c(C(=O)O)c(OC(C)=O)c1C/C=C(\C)CCC=C(C)C
Activity (Pseudomonas aeruginosa [1]): -32.9%

COc1cc(/C=C/c2ccccc2)c(C=O)c(O)c1CC=C(C)C
Activity (Pseudomonas aeruginosa [1]): 42.4%

COc1cc(CCc2ccccc2)c(C(=O)O)c(O)c1C/C=C(\C)CCC=C(C)C
inhibition [2]: 50% | inhibition [3]: Dose-dependent effect | inhibition [4]: inactive | Activity (Pseudomonas aeruginosa [5]): Dose-dependent effect | inhibition [6]: inactive | inhibition [7]: 50% | inhibition [8]: Dose-dependent effect | Activity (Pseudomonas aeruginosa [9]): 20 - 50% | Activity (Pseudomonas aeruginosa [10]): Non-Toxic | Activity (Pseudomonas aeruginosa [1]): 50.3% | inhibition [11]: Active | inhibition [12]: inactive | growth inhibition (GI) (Pseudomonas aeruginosa [13]): Non-Toxic | inhibition [14]: inactive

COc1cc(/C=C/c2ccccc2)c(C(=O)O)c(O)c1CC=C(C)C
Activity (Pseudomonas aeruginosa [1]): -41%

COc1cc(CCc2ccccc2)c(C(=O)O)c(O)c1CC=C(C)C [AMORFRUTIN A]
Activity (Pseudomonas aeruginosa [1]): -31.3%

COc1cc(CCc2ccccc2)c(C=O)c(O)c1C/C=C(\C)CCC=C(C)C
Activity (Pseudomonas aeruginosa [1]): 53.1%

COc1cc(/C=C/c2ccccc2)c(C(=O)O)c(OC(C)=O)c1CC=C(C)C
Activity (Pseudomonas aeruginosa [1]): -24.4%

COc1cc(/C=C/c2ccccc2)c(C=O)c(OC(C)=O)c1CC=C(C)C
Activity (Pseudomonas aeruginosa [1]): -12.5%
